# Measured values taken from ChEMBL document CHEMBL1122917, “Vinblastin-23-oyl amino acid derivatives: chemistry, physicochemical data, toxicity, and antitumor activities against P388 and L1210 leukemias” (J Med Chem, 1985).
# Legend:
# Format in all cases: functional
# Mus musculus [1] = assay: Number of survivors on 30th day at dose 40 mg/kg/day in 10 mice implanted with P388 leukemia cell line; 1/10
# Mus musculus [2] = assay: Percent increase in life span of DBA2 mice after inoculation with L1210 leukemia intravenously at a dose of 50 mg/kg per day; conditions: route intravenous
# Summary of the method: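 Female DBA2 mice inoculated iv on day 0 with 10^4 L1210 cells; drugs given iv as sulfate salts in physiological saline, mostly once on day 1. %ILS from all deaths and survivors as (T/C × 100) − 100; survivors scored on days 30 and 60.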
# Mus musculus [3] = assay: Number of survivors on 30th day at dose 60 mg/kg/day in 10 mice implanted with P388 leukemia cell line; 5/10
# Mus musculus [4] = assay: Number of survivors on 30th day at dose 50 mg/kg/day in 10 mice implanted with P388 leukemia cell line; 2/10
# Mus musculus [5] = assay: Number of survivors on 60th day at dose mg/kg/day in 10 mice implanted with P388 leukemia cell line; 1/10
# Mus musculus [6] = assay: Number of survivors of DBA2 mice on 60th day after inoculation with L1210 leukemia cell line intravenously at a dose of 50 mg/kg/day; 0/10; conditions: route intravenous
# Mus musculus [7] = assay: Number of survivors of DBA2 mice on 30th day after inoculation with L1210 leukemia cell line intravenously at a dose of 50 mg/kg/day; 0/10; conditions: route intravenous
# Mus musculus [8] = assay: Percent increase in life span at dose 40 mg/kg/day in 10 mice implanted with P388 leukemia cell line
# Summary of the method: (§1)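 Female DBA2 mice inoculated iv on day 0 with 10^4 P388 cells; single iv treatment on day 1 with drug as sulfate salt in physiological saline. Survival followed; %ILS from all deaths and survivors as (T/C × 100) − 100, maximal MST 30 days; survivors counted on days 30 and 60. Most experiments confirmed three times.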
# Mus musculus [9] = assay: Number of survivors on 60th day at dose mg/kg/day in 10 mice implanted with P388 leukemia cell line; 7/10
# Mus musculus [10] = assay: Percent increase in life span at dose 55 mg/kg/day in 10 mice implanted with P388 leukemia cell line; summary of the method: as §1
# Mus musculus [11] = assay: Number of survivors on 60th day at dose mg/kg/day in 10 mice implanted with P388 leukemia cell line; 2/10
# Mus musculus [12] = assay: Percent increase in life span at dose 80 mg/kg/day in 10 mice implanted with P388 leukemia cell line; summary of the method: as §1
# Mus musculus [13] = assay: Number of survivors on 30th day at dose 80 mg/kg/day in 10 mice implanted with P388 leukemia cell line; 7/10
# Mus musculus [14] = assay: Percent increase in life span at dose 70 mg/kg/day in 10 mice implanted with P388 leukemia cell line; summary of the method: as §1
# Mus musculus [15] = assay: Number of survivors on 30th day at dose 70 mg/kg/day in 10 mice implanted with P388 leukemia cell line; 5/10
# Mus musculus [16] = assay: Number of survivors on 60th day at dose mg/kg/day in 10 mice implanted with P388 leukemia cell line; 5/10
# Mus musculus [17] = assay: Number of survivors on 60th day at dose mg/kg/day in 10 mice implanted with P388 leukemia cell line; 4/10
# Mus musculus [18] = assay: Percent increase in life span at dose 60 mg/kg/day in 10 mice implanted with P388 leukemia cell line; summary of the method: as §1
# Mus musculus [19] = assay: Number of survivors on 30th day at dose 55 mg/kg/day in 10 mice implanted with P388 leukemia cell line; 7/10
# Mus musculus [20] = assay: Percent increase in life span at dose 50 mg/kg/day in 10 mice implanted with P388 leukemia cell line; summary of the method: as §1
# Mus musculus [21] = assay: Number of survivors on 60th day at dose 50 mg/kg/day in 10 mice implanted with P388 leukemia cell line; 0/10
# Mus musculus [22] = assay: Number of survivors on 30th day at dose 20 mg/kg/day in 10 mice implanted with P388 leukemia cell line; 0/10
# Mus musculus [23] = assay: Number of survivors on 60th day at dose 40 mg/kg/day in 10 mice implanted with P388 leukemia cell line; 0/10
# Mus musculus [24] = assay: Percent increase in life span at dose 15 mg/kg/day in 10 mice implanted with P388 leukemia cell line; summary of the method: as §1
# Mus musculus [25] = assay: Percent increase in life span at dose 30 mg/kg/day in 10 mice implanted with P388 leukemia cell line; summary of the method: as §1
# Mus musculus [26] = assay: Number of survivors on 60th day at dose 20 mg/kg/day in 10 mice implanted with P388 leukemia cell line; 0/10
# Mus musculus [27] = assay: Number of survivors on 60th day at dose 5 mg/kg/day in 10 mice implanted with P388 leukemia cell line; 0/10
# Mus musculus [28] = assay: Number of survivors on 60th day at dose 30 mg/kg/day in 10 mice implanted with P388 leukemia cell line; 0/10
# Mus musculus [29] = assay: Number of survivors on 60th day at dose 15 mg/kg/day in 10 mice implanted with P388 leukemia cell line; 0/10
# Mus musculus [30] = assay: Percent increase in life span at dose 20 mg/kg/day in 10 mice implanted with P388 leukemia cell line; summary of the method: as §1
# Mus musculus [31] = assay: Number of survivors on 30th day at dose 50 mg/kg/day in 10 mice implanted with P388 leukemia cell line; 0/10
# Mus musculus [32] = assay: Number of survivors on 30th day at dose 30 mg/kg/day in 10 mice implanted with P388 leukemia cell line; 0/10
# Mus musculus [33] = assay: Number of survivors on 30th day at dose 40 mg/kg/day in 10 mice implanted with P388 leukemia cell line; 0/10
# Mus musculus [34] = assay: Percent increase in life span at dose 5 mg/kg/day in 10 mice implanted with P388 leukemia cell line; summary of the method: as §1
# Mus musculus [35] = assay: Number of survivors on 30th day at dose 15 mg/kg/day in 10 mice implanted with P388 leukemia cell line; 0/10
# Mus musculus [36] = assay: Number of survivors on 30th day at dose 5 mg/kg/day in 10 mice implanted with P388 leukemia cell line; 0/10
# Mus musculus [37] = assay: Number of survivors on 30th day at dose 8 mg/kg/day in 10 mice implanted with P388 leukemia cell line
# Mus musculus [38] = assay: Percent increase in life span at dose 8 mg/kg/day in 10 mice implanted with P388 leukemia cell line; summary of the method: as §1
# Mus musculus [39] = assay: Number of survivors on 30th day at dose 10 mg/kg/day in 10 mice implanted with P388 leukemia cell line
# Mus musculus [40] = assay: Number of survivors of DBA2 mice on 30th day after inoculation with L1210 leukemia cell line intravenously at a dose of 9 mg/kg/day; 0/10; conditions: route intravenous
# Mus musculus [41] = assay: Number of survivors on 60th day at dose 10 mg/kg/day in 10 mice implanted with P388 leukemia cell line
# Mus musculus [42] = assay: Number of survivors on 30th day at dose 6 mg/kg/day in 10 mice implanted with P388 leukemia cell line
# Mus musculus [43] = assay: Number of survivors on 60th day at dose 6 mg/kg/day in 10 mice implanted with P388 leukemia cell line
# Mus musculus [44] = assay: Number of survivors on 60th day at dose 8 mg/kg/day in 10 mice implanted with P388 leukemia cell line; summary of the method: as §1
# Mus musculus [45] = assay: Number of survivors of DBA2 mice on 60th day after inoculation with L1210 leukemia cell line intravenously at a dose of 9 mg/kg/day; 0/10; conditions: route intravenous
# Summary of the method: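 Female DBA₂ mice received 10⁴ L1210 cells iv on day 0. Compounds were given iv as sulfate salts in physiological saline, as a single dose on day 1 (mg/kg per day). Groups were 10 mice. Survivors were counted on day 60. Cells were maintained by ip passage in DBA₂ mice.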
# Mus musculus [46] = assay: Percent increase in life span at dose 6 mg/kg/day in 10 mice implanted with P388 leukemia cell line; summary of the method: as §1
# Mus musculus [47] = assay: Percent increase in life span of DBA2 mice after inoculation with L1210 leukemia intravenously at a dose of 9 mg/lg per day
# Mus musculus [48] = assay: Number of survivors on 30th day at dose 12.5 mg/kg/day in 10 mice implanted with P388 leukemia cell line
# Mus musculus [49] = assay: Number of survivors on 30th day at dose 11 mg/kg/day in 10 mice implanted with P388 leukemia cell line
# Mus musculus [50] = assay: Percent increase in life span of DBA2 mice after inoculation with L1210 leukemia intravenously at a dose of 10 mg/lg per day
# Mus musculus [51] = assay: Number of survivors on 60th day at dose 11 mg/kg/day in 10 mice implanted with P388 leukemia cell line
# Mus musculus [52] = assay: Number of survivors on 60th day at dose 12.5 mg/kg/day in 10 mice implanted with P388 leukemia cell line
# Mus musculus [53] = assay: Number of survivors of DBA2 mice on 30th day after inoculation with L1210 leukemia cell line intravenously at a dose of 10 mg/kg/day; 0/10; conditions: route intravenous
# Mus musculus [54] = assay: Percent increase in life span at dose 10 mg/kg/day in 10 mice implanted with P388 leukemia cell line; summary of the method: as §1
# Mus musculus [55] = assay: Number of survivors on 30th day at dose 14 mg/kg/day in 10 mice implanted with P388 leukemia cell line
# Mus musculus [56] = assay: Percent increase in life span at dose 11 mg/kg/day in 10 mice implanted with P388 leukemia cell line; summary of the method: as §1
# Mus musculus [57] = assay: Percent increase in life span at dose 12.5 mg/kg/day in 10 mice implanted with P388 leukemia cell line; summary of the method: as §1
# Mus musculus [58] = assay: Number of survivors on 60th day at dose 14 mg/kg/day in 10 mice implanted with P388 leukemia cell line
# Mus musculus [59] = assay: Number of survivors of DBA2 mice on 60th day after inoculation with L1210 leukemia cell line intravenously at a dose of 10 mg/kg/day; 0/10; conditions: route intravenous
# Mus musculus [60] = assay: Percent increase in life span at dose 14 mg/kg/day in 10 mice implanted with P388 leukemia cell line; summary of the method: as §1
smiles,measurement,setting,value
CCCCOC(=O)[C@H](Cc1c[nH]c2ccccc12)NC(=O)[C@@]1(O)[C@H](O)[C@]2(CC)C=CCN3CC[C@@]4(c5cc([C@@]6(C(=O)OC)C[C@H]7C[N@](CCc8c6[nH]c6ccccc86)C[C@](O)(CC)C7)c(OC)cc5N(C)[C@@]14C)[C@@H]32,Survivors,Mus musculus [1],1
same,ILS at 50 mg/kg/day,Mus musculus [2],44%
same,Survivors,Mus musculus [3],5
same,Survivors,Mus musculus [4],2
same,Survivors,Mus musculus [5],1
same,Survivors,Mus musculus [6],0
same,Survivors,Mus musculus [7],0
same,ILS at 40 mg/kg/day,Mus musculus [8],63%
same,Survivors,Mus musculus [9],7
same,ILS at 55 mg/kg/day,Mus musculus [10],> 163%
same,Survivors,Mus musculus [11],2
same,ILS at 80 mg/kg/day,Mus musculus [12],> 216%
same,Survivors,Mus musculus [13],7
same,ILS at 70 mg/kg/day,Mus musculus [14],52%
same,Survivors,Mus musculus [15],5
same,Survivors,Mus musculus [16],5
same,Survivors,Mus musculus [17],4
same,ILS at 60 mg/kg/day,Mus musculus [18],140%
same,Survivors,Mus musculus [19],7
same,ILS at 50 mg/kg/day,Mus musculus [20],31.6%
CC[C@]1(O)C[C@@H]2C[N@](CCc3c([nH]c4ccccc34)[C@@](C(=O)OC)(c3cc4c(cc3OC)N(C)[C@@]3(C)[C@@](O)(C(=O)N[C@@H](CC(C)C)C(N)=O)[C@H](O)[C@]5(CC)C=CCN6CC[C@]43[C@@H]65)C2)C1,Survivors,Mus musculus [21],0
same,Survivors,Mus musculus [22],0
same,Survivors,Mus musculus [23],0
same,ILS at 15 mg/kg/day,Mus musculus [24],8.7%
same,ILS at 30 mg/kg/day,Mus musculus [25],1.7%
same,Survivors,Mus musculus [26],0
same,Survivors,Mus musculus [27],0
same,Survivors,Mus musculus [28],0
same,Survivors,Mus musculus [29],0
same,ILS at 40 mg/kg/day,Mus musculus [8],19%
same,ILS at 20 mg/kg/day,Mus musculus [30],1.7%
same,Survivors,Mus musculus [31],0
same,Survivors,Mus musculus [32],0
same,Survivors,Mus musculus [33],0
same,ILS at 50 mg/kg/day,Mus musculus [20],15.5%
same,ILS at 5 mg/kg/day,Mus musculus [34],1.7%
same,Survivors,Mus musculus [35],0
same,Survivors,Mus musculus [36],0
CCOC(=O)C(CC(C)C)NC(=O)[C@@]1(O)[C@H](O)[C@]2(CC)C=CCN3CC[C@@]4(c5cc([C@@]6(C(=O)OC)C[C@H]7CN(CCc8c6[nH]c6ccccc86)C[C@](O)(CC)C7)c(OC)cc5N(C)[C@@]14C)[C@@H]32 (some centres not stated),Survivors,Mus musculus [37],2
same,ILS at 8 mg/kg/day,Mus musculus [38],46.5%
same,Survivors,Mus musculus [39],7
same,Survivors,Mus musculus [40],0
same,Survivors,Mus musculus [41],2
same,Survivors,Mus musculus [42],0
same,Survivors,Mus musculus [43],0
same,Survivors,Mus musculus [44],1
same,Survivors,Mus musculus [45],0
same,ILS at 6 mg/kg/day,Mus musculus [46],26.7%
same,ILS,Mus musculus [47],27%
same,Survivors,Mus musculus [48],6
same,Survivors,Mus musculus [49],3
same,ILS,Mus musculus [50],29.4%
same,Survivors,Mus musculus [51],0
same,Survivors,Mus musculus [52],1
same,Survivors,Mus musculus [53],0
same,ILS at 10 mg/kg/day,Mus musculus [54],> 146%
same,Survivors,Mus musculus [55],2
same,ILS at 11 mg/kg/day,Mus musculus [56],155%
same,ILS at 12.5 mg/kg/day,Mus musculus [57],> 146%
same,Survivors,Mus musculus [58],0
same,Survivors,Mus musculus [59],0
same,ILS at 14 mg/kg/day,Mus musculus [60],30%
